Assay results published in PubChem BioAssay.
Active and inactive are the calls of the source. Cut-off read from the data, not from the text of the source, unless noted: active = inhibition above about 30%; inactive = the rest.

Legend:
[1] = Her2 expression decrease, cell viability multiplex – SKBR3 breast tumor cells, AlphaScreen, ATP viability, primary screen (AID 461;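 active = Her2 level under about 52% in both replicate screens, with viability over 70% of control, limit read from the data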;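 for Her2 level: lower value means less Her2 protein in the cells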;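 for viability: percent of carrier control wells set as 100% viability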); conditions: SKBR3 Her2 protein level, 18-24 h, measured here: SKBR3 viability, ATP luminescence, at 10 µM
[2] = target: Receptor tyrosine-protein kinase erbB-2 (Homo sapiens) (UniProt P04626); test: as above; conditions: 18-24 h, at 10 µM, stronger effect = lower value
Sequence of Receptor tyrosine-protein kinase erbB-2 (Homo sapiens) (P04626 whole entry, looked up): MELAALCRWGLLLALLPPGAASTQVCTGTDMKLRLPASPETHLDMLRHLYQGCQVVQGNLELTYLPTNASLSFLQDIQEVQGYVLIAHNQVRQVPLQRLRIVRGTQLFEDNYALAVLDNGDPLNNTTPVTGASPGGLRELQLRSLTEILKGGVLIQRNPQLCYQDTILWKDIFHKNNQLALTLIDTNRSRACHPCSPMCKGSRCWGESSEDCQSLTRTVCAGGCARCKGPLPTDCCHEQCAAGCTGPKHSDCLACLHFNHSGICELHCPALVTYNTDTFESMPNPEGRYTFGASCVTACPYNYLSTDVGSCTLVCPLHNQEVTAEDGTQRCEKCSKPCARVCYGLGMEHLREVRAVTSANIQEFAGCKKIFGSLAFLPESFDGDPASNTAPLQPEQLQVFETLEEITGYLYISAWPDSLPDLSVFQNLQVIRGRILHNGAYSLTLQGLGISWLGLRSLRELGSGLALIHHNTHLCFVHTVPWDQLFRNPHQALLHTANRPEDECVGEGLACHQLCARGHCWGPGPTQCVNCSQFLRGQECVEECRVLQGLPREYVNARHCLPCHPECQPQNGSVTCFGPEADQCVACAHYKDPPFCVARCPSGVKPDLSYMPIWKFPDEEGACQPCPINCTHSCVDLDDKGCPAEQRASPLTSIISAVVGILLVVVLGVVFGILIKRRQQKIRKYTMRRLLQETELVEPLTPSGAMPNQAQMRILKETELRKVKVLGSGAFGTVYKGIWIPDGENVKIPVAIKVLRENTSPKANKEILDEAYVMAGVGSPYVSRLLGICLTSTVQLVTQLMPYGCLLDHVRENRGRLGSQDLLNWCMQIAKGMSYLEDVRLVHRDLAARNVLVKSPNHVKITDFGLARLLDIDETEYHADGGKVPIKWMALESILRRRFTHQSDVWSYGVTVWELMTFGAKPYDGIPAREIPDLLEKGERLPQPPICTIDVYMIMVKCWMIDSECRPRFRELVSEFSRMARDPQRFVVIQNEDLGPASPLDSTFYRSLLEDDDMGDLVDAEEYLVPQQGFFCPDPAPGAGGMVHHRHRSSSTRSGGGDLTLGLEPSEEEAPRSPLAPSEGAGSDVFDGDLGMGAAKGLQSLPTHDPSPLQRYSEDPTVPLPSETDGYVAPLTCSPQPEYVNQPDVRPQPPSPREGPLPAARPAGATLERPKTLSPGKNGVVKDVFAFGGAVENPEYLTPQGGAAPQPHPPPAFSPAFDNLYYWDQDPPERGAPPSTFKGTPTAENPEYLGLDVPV

[3] = reduced viability of SK-BR-3 breast cancer cells – cell-based, 24 h, human, pilot screen (AID 572;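 active = viability at or below 10% of carrier control in both of two separate runs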;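 note: compound exposure lasted between 18 and 24 h rather than exactly 24 h; 100% = carrier-treated control wells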); conditions: SK-BR-3 viability, CellTiter-Glo luminescence, at 10 µM, stronger effect = lower value
[4] = HUVEC growth inhibition – cell-based, human, primary screen (AID 575;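 active = viability at or below 30% in both replicate assays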;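 note: 100% = median of untreated cell wells with 0.1% DMSO on each plate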); conditions: HUVEC proliferation, CellTiter-Glo luminescence, 72 h; at 10 µM; stronger effect = lower value
Method in brief: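 Assay system: primary human umbilical vein endothelial cells / Buffer or medium: endothelial basal medium with 2% FBS plus growth supplements / Compound dosing: one dose, 10 µM final, 0.1% DMSO / Timing: 72 h treatment at 37 °C / Signal: CTG luminescence / Benchmarks: 32 DMSO-only cell-control wells (high), 32 MePR drug-control wells (low) per plate / Plate: collagen-coated 384-well format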

[5] = H69AR cell proliferation blockers – human, duplicate replicates, primary screen (AID 580;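 active = viability at or under a set limit in both replicates, limit being median viability minus 3 SD, cut at about 48% in these data, passing the limit was not always enough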;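 note: 100% = mean luminescence of untreated wells and 0% = no signal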); conditions: H69AR lung tumor cells viability, ATP luminescence, 72 h; at 10 µM; stronger effect = lower value
[6] = MRP1 drug-resistance reversers in H69AR cells – cell-based, doxorubicin co-treatment, pilot screen (AID 601;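 active = viability loss from added drug above about 55%, and viability with drug at most 40%, in both replicates, limit read from the data, passing the limit was not always enough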); conditions: CellTiter-Glo, 72 h, at 10 µM; for differential viability (reversal): stronger effect = higher value
[7] = yeast transport mutant growth inhibition pilot in 384-well plates, post-Golgi transport modulator project (AID 636; in the data active = inhibition above about 31%); conditions: absorbance 615 nm, about 18 h, stronger effect = higher value
[8] = growth suppression of yeast trafficking mutant, preliminary HTS, modulators of trafficking downstream of Golgi apparatus project, 1536-format plate, OD 615 nm (AID 637); conditions: yeast transport mutant growth, absorbance 615 nm, 18 h; stronger effect = higher value
[9] = H69AR cells + 2 uM doxorubicin, measured here: viability with 2 uM doxorubicin, stronger effect = lower value
[10] = H69AR cells, compound alone cytotoxicity

Row | SMILES | viability [1] [%] | Her2 level [2] | viability [3] | viability [4] | viability [5] | differential viability (reversal) ([6]; H69AR cells + 2 uM doxorubicin) | viability [6, 9] [%] | viability [6, 10] [%] | inhibition [7] | inhibition [8]
1 | CCc1ccccc1NC(=O)CSc1ncn[nH]1 | 101 | 124% (inactive) | 101% (inactive) | 97.9% (inactive) | 103% (inactive) | 8.47% (inactive) | 94 | 103 | -1.82% (inactive) | -6.33% (inactive)
2 | CCS(=O)(=O)Nc1ccc(C(=O)CC2(O)C(=O)Nc3ccccc32)cc1 (stereo not given) | 105 | 91% (inactive) | 105% (inactive) | 90.3% (inactive) | 89.5% (inactive) | -7.81% (inactive) | 97.3 | 89.5 | -5.87% (inactive) | 2.13% (inactive)
3 | CCC(C)NC(=O)c1cc(-c2ccc(OC)cc2)on1 (stereo not given) | 106 | 94% (inactive) | 106% (inactive) | 118% (inactive) | 89.8% (inactive) | 0.48% (inactive) | 89.3 | 89.8 | -8.24% (inactive) | 1.33% (inactive)
4 | CCn1c(C(=O)N2CCCC(C(=O)NCCCc3ccccc3)C2)cc2sccc21 (stereo not given) | 102 | 96.5% (inactive) | 102% (inactive) | 64.3% (inactive) | 96.7% (inactive) | 3.47% (inactive) | 93.2 | 96.7 | -2.08% (inactive) | -9.84% (inactive)
5 | O=C(CN(CCc1ccccc1)C(=O)CNS(=O)(=O)c1ccccc1)NCC1CCCO1 (stereo not given) | 91 | 87.5% (inactive) | 91% (inactive) | 86.9% (inactive) | 102% (inactive) | 5.36% (inactive) | 96.2 | 102 | -0.81% (inactive) | -2.13% (inactive)
6 | COc1ccc(C2CC(C(F)(F)F)n3ncc(C(=O)NCc4cccnc4)c3N2)cc1OC (stereo not given) | 86.5 | 93% (inactive) | 86.5% (inactive) | 94.2% (inactive) | 91.1% (inactive) | 11.6% (inactive) | 79.5 | 91.1 | -4.47% (inactive) | 2.33% (inactive)
7 | c1ccc(CNc2ncnc3ccccc23)cc1 | 86 | 87% (inactive) | 86% (inactive) | 58.2% (inactive) | 83.8% (inactive) | -13.6% (inactive) | 97.3 | 83.8 | -5% (inactive) | 3.93% (inactive)
8 | O=C(NC1CCCCC1)c1cc2nc(-c3ccco3)cc(C(F)(F)F)n2n1 | 81.5 | 93% (inactive) | 81.5% (inactive) | 106% (inactive) | 80.2% (inactive) | -2.98% (inactive) | 83.2 | 80.2 | -2.08% (inactive) | 2.79% (inactive)
9 | O=C(Cn1nnc(-c2cccs2)n1)OC1CCCCC1 | 94.5 | 104% (inactive) | 94.5% (inactive) | 81.7% (inactive) | 110% (inactive) | 16.9% (inactive) | 93.3 | 110 | -4.93% (inactive) | -3.39% (inactive)
10 | Cc1ccc(-c2nc3ccccc3[nH]2)s1 | 74 | 95.5% (inactive) | 74% (inactive) | 59.8% (inactive) | 58.8% (inactive) | 4.25% (inactive) | 54.5 | 58.8 | 0.77% (inactive) | -9% (inactive)
11 | Cc1nc2ccccc2cc1O | 133 | 104% (inactive) | 133% (inactive) | 85.9% (inactive) | 92% (inactive) | -16.9% (inactive) | 109 | 92 | -6.05% (inactive) | 13.1% (inactive)
12 | Nc1c(C(=O)NCCc2ccccc2)nnn1Cc1ccccc1 | 108 | 97.5% (inactive) | 108% (inactive) | 89% (inactive) | 95.8% (inactive) | 11.2% (inactive) | 84.7 | 95.8 | -8.55% (inactive) | -1.45% (inactive)
13 | COc1ccc(CN2CC(C(=O)NCCCOC(C)C)CC2=O)cc1 (stereo not given) | 101 | 90.5% (inactive) | 101% (inactive) | 107% (inactive) | 99.1% (inactive) | 3.83% (inactive) | 95.2 | 99.1 | -2.11% (inactive) | 0.81% (inactive)
14 | Cc1ccc(/C=N/n2nnnc2N)o1 | 93 | 88% (inactive) | 93% (inactive) | 111% (inactive) | 95.1% (inactive) | 10.6% (inactive) | 84.5 | 95.1 | -8.38% (inactive) | -10.5% (inactive)
15 | CCN(CC)CCn1c2ccccc2c2nc(C)sc21 | 113 | 96.5% (inactive) | 113% (inactive) | 104% (inactive) | 92.6% (inactive) | -7.46% (inactive) | 100 | 92.6 | -5.32% (inactive) | -2.54% (inactive)
16 | c1cncc(-c2nnc3sc(-c4ccco4)nn23)c1 | 118 | 106% (inactive) | 118% (inactive) | 99.5% (inactive) | 91.5% (inactive) | -6.86% (inactive) | 98.3 | 91.5 | -5.39% (inactive) | 4.68% (inactive)
17 | COc1ccc2c(C(F)(F)F)cc(=O)oc2c1C | 92 | 99.5% (inactive) | 92% (inactive) | 110% (inactive) | 99.8% (inactive) | 6.5% (inactive) | 93.3 | 99.8 | -4.67% (inactive) | 9.68% (inactive)
18 | CN(Cc1ccccc1)c1nc2c(c(=O)[nH]c(=O)n2C)n1Cc1ccccc1Cl | 114 | 87.5% (inactive) | 114% (inactive) | 82.2% (inactive) | 85.4% (inactive) | 4.96% (inactive) | 80.4 | 85.4 | -5.2% (inactive) | 8.36% (inactive)
19 | COCCSc1ccccc1C(=O)Nc1nncs1 | 88 | 102% (inactive) | 88% (inactive) | 96.2% (inactive) | 92.5% (inactive) | 3.37% (inactive) | 89.2 | 92.5 | -4.73% (inactive) | 2.22% (inactive)
20 | COc1ccc(C(C)=O)c(OC(=O)c2ccc(OC)c(OC)c2)c1 | 104 | 88.5% (inactive) | 104% (inactive) | 92.8% (inactive) | 98.6% (inactive) | 1.11% (inactive) | 97.5 | 98.6 | -6.4% (inactive) | -3.33% (inactive)
21 | COc1cc(S(=O)(=O)N2CCOCC2)ccc1NC(=O)COC(=O)C12CC3CC(CC(C3)C1)C2 | 92 | 73.5% (inactive) | 92% (inactive) | 87.2% (inactive) | 85% (inactive) | -11.2% (inactive) | 96.2 | 85 | 0.38% (inactive) | -11.7% (inactive)
22 | CCC(C)(C(=O)NC1CCCCC1)N(Cc1ccco1)C(=O)c1cnccn1 (stereo not given) | 82 | 98% (inactive) | 82% (inactive) | 88.7% (inactive) | 97.5% (inactive) | 8.25% (inactive) | 89.2 | 97.5 | -0.78% (inactive) | -3.77% (inactive)
23 | CCC(C)(C(=O)NC1CCCCC1)N(Cc1ccco1)C(=O)c1ccc2c(c1)OCO2 (stereo not given) | 92.5 | 89% (inactive) | 92.5% (inactive) | 82.3% (inactive) | 83.4% (inactive) | 3.06% (inactive) | 80.3 | 83.4 | -1.82% (inactive) | -7.05% (inactive)
24 | CCOc1cc(N2CCOCC2)c(OCC)cc1NC(=O)COC(=O)CCc1c[nH]c2ccccc12 | 97.5 | 98.5% (inactive) | 97.5% (inactive) | 105% (inactive) | 99.4% (inactive) | 4.66% (inactive) | 94.8 | 99.4 | -8.38% (inactive) | -8.83% (inactive)
25 | c1ccc2nc(-c3nc4ccccc4[nH]3)ccc2c1 | 104 | 74% (inactive) | 104% (inactive) | 55.2% (inactive) | 66.6% (inactive) | -3.97% (inactive) | 70.6 | 66.6 | 0% (inactive) | -1.64% (inactive)
26 | O=c1ccc(S(=O)(=O)N2CCC(Cc3ccccc3)CC2)c[nH]1 | 86 | 80.5% (inactive) | 86% (inactive) | 111% (inactive) | 95.3% (inactive) | 8.51% (inactive) | 86.8 | 95.3 | 0.13% (inactive) | -4.33% (inactive)
27 | CC12CN3CC(C)(CN(C1)C3c1ccc(Br)cc1)C2 (stereo not given) | 99 | 97% (inactive) | 99% (inactive) | 99.2% (inactive) | 102% (inactive) | 12.9% (inactive) | 89.4 | 102 | -2.63% (inactive) | 2.46% (inactive)
28 | CCOC(=O)C1CCN(C(=O)C2(NC(=O)Nc3ccccc3Cl)CCCCC2)CC1 | 133 | 98% (inactive) | 133% (inactive) | 105% (inactive) | 87.9% (inactive) | 7.69% (inactive) | 80.2 | 87.9 | -1.95% (inactive) | -1.11% (inactive)
